Test results published in ChEMBL document CHEMBL1671798, “A competition assay to identify amyloidogenesis inhibitors by monitoring the fluorescence emitted by the covalent attachment of a stilbene derivative to transthyretin” (Bioorg Med Chem, 2011).

Assays:
[1] = target: Transthyretin (Homo sapiens) (UniProt P02766); test: Displacement of 4-fluorophenyl 3-(4-hydroxy-3,5-dimethylstyryl)benzoate from recombinant TTR assessed as fluorescence at 37 degC after 3 hrs; parameters: concentration or dose not given beside the values
How it was run: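 Recombinant WT-TTR from E. coli at 3.6 µM in 10 mM sodium phosphate, 100 mM KCl, 1 mM EDTA, pH 7.0. Test compound (7.2 µM final, added from DMSO) was preincubated 4 h at 25 °C with slow vortexing. S1 (7.2 µM final) was then added. Fluorescence (ex 328/em 384 nm) was read every 10 min for 8 h at 37 °C. The 3 h value is given as % competition fluorescence.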

[2] = target: Transthyretin (Homo sapiens) (UniProt P02766); test: Inhibition of wild type-TTR expressed in Escherichia coli assessed as amyloid fibril formation at pH 4.4 at 7. 2 uM after 72 hrs by acid-mediated aggregation assay relative to control; parameters: scale not given: the % may be the effect or the level left
[3] = target: Transthyretin (Homo sapiens) (UniProt P02766); test: Displacement of S-phenyl 3-(4-hydroxy-3,5-dimethylstyryl)benzothioate from human TTR assessed as fluorescence at 37 degC after 3 hrs; parameters: concentration or dose not given beside the values
How it was run: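 Commercial human serum with endogenous TTR (about 7.5 µM, as measured). Test compound (15 µM final) and S2 (5 µM final) were both added from DMSO stocks. Conjugate fluorescence was read every 10 min over 8 h on a plate reader. The 3 h value is given as % competition fluorescence.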

Structure (SMILES) | Activity [1] | Activity [2] | Activity [3]
O=C(Nc1cc(Br)c(O)c(Br)c1)c1cccc(Br)c1 | 13% | 8% | 28%
Brc1cc(Br)cc(Nc2ccccc2)c1 | 76% |  | 100%
Oc1c(Br)cc(CCc2ccc(OC(F)F)cc2)cc1Br | -3% | 1% | 42%
CC(C(=O)O)c1ccc(-c2ccccc2)c(F)c1 (stereo unspecified) | 93% | 29% | 96%
Cc1cccc(CCc2cc(Br)c(O)c(Br)c2)c1 | -7% | 3% | 2%
COc1c(Br)cc(C(=O)Nc2cc(Br)c(O)c(Br)c2)cc1Br | 4% | 10% | 44%
COc1ccccc1/C=C/c1cc(Br)c(O)c(Br)c1 | -6% | 0% | 0%
COc1cc(CCc2cc(Br)c(O)c(Br)c2)cc(OC)c1 | 3% | 1% | 30%
O=C(O)c1cc(-c2ccc(F)cc2F)ccc1O | 75% | 2% | 86%
O=C(Nc1cc(Br)c(O)c(Br)c1)c1cc(F)cc(F)c1 | 12% | 10% | 35%
Cc1cc(Oc2ccccc2)cc(C)c1O | 76% |  | 81%
O=C(Nc1cc(Br)c(O)c(Br)c1)c1ccccc1O | 2% | 2% | 29%
O=C(Nc1ccccc1)Nc1cc(Br)c(O)c(Br)c1 | 82% | 9% | 100%
O=C(Nc1cc(Br)c(O)c(Br)c1)c1cccc(O)c1 | 26% | 9% | 18%
O=C(Nc1ccccc1)c1cc(Br)c(O)c(Br)c1 | 42% |  | 61%
O=C(O)Cc1ccccc1Nc1c(Cl)cccc1Cl | 85% | 17% | 99%
O=C(O)c1ccc(C(=O)Nc2cc(Br)c(O)c(Br)c2)cc1 | 57% | 11% | 45%
Cc1cccc(Nc2ccccc2C(=O)O)c1C | 65% | 7% | 96%
O=C(O)c1cccc(C(=O)Nc2cc(Br)c(O)c(Br)c2)c1 | 77% | 11% | 85%
O=C(Nc1cc(Br)c(O)c(Br)c1)c1ccc(O)cc1 | 32% | 21% | 16%
O=C(Nc1cc(Br)c(O)c(Br)c1)c1cccc(F)c1 | 18% | 13% | 54%
Oc1c(Br)cc(CCc2cccc(C(F)(F)F)c2)cc1Br | -6% | 1% | 3%
Nc1cccc(C(=O)Nc2cc(Br)c(O)c(Br)c2)c1 | 35% | 25% | 24%
Oc1c(Br)cc(/C=C/c2ccc(Br)cc2)cc1Br | -6% | 2% | 2%
COc1c(Cl)cc(C(=O)Nc2cc(Br)c(O)c(Br)c2)cc1Cl | 4% | 9% | 26%
Cc1ccc(Cl)c(Nc2ccccc2C(=O)O)c1Cl | 62% | 3% | 85%
O=C(Nc1cc(Br)c(O)c(Br)c1)c1cccc(Cl)c1 | 13% | 8% | 28%
O=C(O)c1ccccc1Nc1cccc(C(F)(F)F)c1 | 44% | 2% | 97%
